# Entries after “also recorded” stand apart in the source; their conditions may differ.
# Tests used:
# [1] = in vivo distribution of PREPL inhibitor to brain by LC-MS/MS; details: mouse, 1 mg/kg intraperitoneal, 30 minutes, brain extract, MRM
# PREPL [2] = molecular target: T1, PREPL (Mus musculus, UniProt Q8C167); assay: MUGB; assay type: biochemical
# PREPL [3] = molecular target: T1, PREPL; assay: in situ ABPP assay in PREPL-transfected Neuro2A cells; assay type: cell-based; details: 50 μM inhibitor in media
# How it was run: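 Neuro2A cells plated at 1.5 × 10^6 per well and transfected next day with mouse PREPL plasmid by lipofection. Two days later, medium replaced with medium containing test compound for 1.5 h. Cell-permeable FP-alkyne then added (10 μM final) for 1 h. Cells PBS-washed, scraped, lysed by 7 freeze-thaw cycles and spun at 20,000 x g. Lysate at 4 mg/ml clicked with rhodamine-azide/TCEP/ligand/CuSO4 for 1 h, then resolved by SDS-PAGE.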
# PREPL [4] = molecular target: T1, PREPL; assay: gel-based ABPP IC50 determination with recombinant PREPL and FP-Rh; assay type: biochemical
# PREPL [5] = molecular target: T1, PREPL; assay: competitive gel-based ABPP in PREPL-spiked mouse brain proteome; assay type: biochemical; details: 50 μM inhibitor, brain proteome 1 mg/mL spiked with 40 nM PREPL, FP-Rh
# How it was run: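 Brain proteome diluted to 1 mg/mL in PBS pH 7.4 and spiked with recombinant His-tagged mouse PREPL (E. coli-expressed, Ni-IMAC purified), with Pluronic at 0.01% final. Test compound or DMSO preincubated 30 min at room temperature. FP-Rh at 0.5 μM final for 15 min, then SDS-loading-buffer quench. Samples run on 10% SDS-PAGE, scanned in-gel for fluorescence, and PREPL bands quantified for labeling extent.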
# PEP = PEP (Mus musculus, UniProt Q9QUR6); assay: PEP selectivity assay; assay type: biochemical; details: 20 μM inhibitor; >20% reduction in PEP activity = cross-reactive
# Chain of PEP (Q9QUR6 whole entry): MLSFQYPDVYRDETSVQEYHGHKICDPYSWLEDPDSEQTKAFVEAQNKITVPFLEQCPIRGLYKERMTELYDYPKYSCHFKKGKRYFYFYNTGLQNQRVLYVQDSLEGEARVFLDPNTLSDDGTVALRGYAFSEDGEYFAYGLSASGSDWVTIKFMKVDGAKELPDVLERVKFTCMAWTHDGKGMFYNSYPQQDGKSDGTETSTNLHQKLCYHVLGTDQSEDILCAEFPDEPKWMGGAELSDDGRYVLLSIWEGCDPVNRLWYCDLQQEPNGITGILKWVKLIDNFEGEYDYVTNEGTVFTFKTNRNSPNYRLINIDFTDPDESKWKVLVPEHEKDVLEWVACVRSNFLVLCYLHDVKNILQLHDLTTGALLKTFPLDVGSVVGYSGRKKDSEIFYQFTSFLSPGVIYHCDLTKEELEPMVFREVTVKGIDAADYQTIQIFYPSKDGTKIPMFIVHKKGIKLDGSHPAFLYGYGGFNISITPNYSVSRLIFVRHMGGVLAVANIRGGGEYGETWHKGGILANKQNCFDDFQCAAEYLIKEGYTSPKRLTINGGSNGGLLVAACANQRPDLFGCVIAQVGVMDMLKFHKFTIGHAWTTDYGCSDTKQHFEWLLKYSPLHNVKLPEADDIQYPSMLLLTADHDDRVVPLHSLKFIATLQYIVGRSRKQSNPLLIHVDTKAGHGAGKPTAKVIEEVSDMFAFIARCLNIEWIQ
# T1 sequence (Q8C167 88-725): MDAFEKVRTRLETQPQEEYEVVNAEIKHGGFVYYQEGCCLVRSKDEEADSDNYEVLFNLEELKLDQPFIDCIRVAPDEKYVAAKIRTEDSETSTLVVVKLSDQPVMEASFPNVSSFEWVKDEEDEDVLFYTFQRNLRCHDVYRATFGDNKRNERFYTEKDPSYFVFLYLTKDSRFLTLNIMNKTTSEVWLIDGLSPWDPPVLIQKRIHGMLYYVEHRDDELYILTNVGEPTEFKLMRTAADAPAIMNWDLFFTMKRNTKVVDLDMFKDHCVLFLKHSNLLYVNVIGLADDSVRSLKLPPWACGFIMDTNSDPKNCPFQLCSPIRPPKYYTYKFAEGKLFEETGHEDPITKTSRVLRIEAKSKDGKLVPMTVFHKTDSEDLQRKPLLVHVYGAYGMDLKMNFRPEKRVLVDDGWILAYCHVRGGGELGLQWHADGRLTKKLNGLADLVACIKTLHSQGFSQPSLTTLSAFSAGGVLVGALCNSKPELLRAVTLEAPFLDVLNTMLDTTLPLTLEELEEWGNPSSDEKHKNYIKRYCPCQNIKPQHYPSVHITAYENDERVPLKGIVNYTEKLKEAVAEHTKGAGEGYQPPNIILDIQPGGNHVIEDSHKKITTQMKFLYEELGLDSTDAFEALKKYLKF
structure (smiles),measurement,setting,value
"CC(C)Cc1[nH]c(=O)c(C#N)c2c1CCC2 [compound 8, 1-isobutyl-3-oxo-3,5,6,7-tetrahydro-2H-cyclopenta[c]pyridine-4-carbonitrile]",presence in brain / crossing of blood-brain barrier,[1],strong signal; also recorded: able to cross the blood-brain barrier
same,inhibition of MUGB breakdown by PREPL,PREPL [2],inhibited breakdown of MUGB by PREPL
same,inhibition of PREPL in cells (in situ),PREPL [3],able to cross the cell membrane and inhibit PREPL intracellularly; also recorded: lighter band on the gel
same,IC50,PREPL [4],3 to 12 µM
same,inhibition of PREPL in complex (brain) proteome,PREPL [5],able to inhibit PREPL in a complex proteome; also recorded: most potent carbonitrile inhibitor in the brain proteome ABPP assay; also recorded: selectively inhibit PREPL in brain proteomes
same,crossreactivity against PEP,PEP,non-crossreactive

# Reference: paper PMC3145007 (Journal of the American Chemical Society, 2011)
